Source: PubChem
Most compounds without a hit are left out; they make up all but 2.5% or so of the library.
MC4R antagonist: blocks human MC4R cAMP signaling; P32245; MC4R-expressing cells, MTII-stimulated cAMP, LANCE TR-FRET; inhibition, % at 6.5 µM; 360,000 tested, 0.48% active;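 active = inhibition above its plate's cutoff, the mean of tested wells on that plate plus 3 SD, cut at about 29% in these data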;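 note: 0% = Melanotan II alone and 100% = Melanotan II plus saturating MCL0020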
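System: U2OS cells stably expressing human melanocortin 4 receptor (MC4R). Reagent: Melanotan II challenge after compound preincubation. Doses: 6.5 µM. Times: 30-min compound, 1-h challenge, 1-h detection, room temperature. Measured by: TR-FRET with Eu-cAMP and labeled anti-cAMP, 671 nm. Replicates: singlicate.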
NTR1 agonist: agonists of human neurotensin receptor NTR1; P30989; NTR1-U2OS beta-arrestin-GFP spot imaging, agonist mode; activation, % at 20 µM; 330,000 tested, 0.17% active;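 active = activation at or above 40% of the spot to cytoplasm intensity ratio, with at least 20 cells analyzed; inconclusive = wells under 20 cells, flagged as cytotoxic or low count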;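 note: 0% = DMSO without peptide and 100% = 100 nM NTR1 peptide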
Target sequence (P30989 whole entry, looked up): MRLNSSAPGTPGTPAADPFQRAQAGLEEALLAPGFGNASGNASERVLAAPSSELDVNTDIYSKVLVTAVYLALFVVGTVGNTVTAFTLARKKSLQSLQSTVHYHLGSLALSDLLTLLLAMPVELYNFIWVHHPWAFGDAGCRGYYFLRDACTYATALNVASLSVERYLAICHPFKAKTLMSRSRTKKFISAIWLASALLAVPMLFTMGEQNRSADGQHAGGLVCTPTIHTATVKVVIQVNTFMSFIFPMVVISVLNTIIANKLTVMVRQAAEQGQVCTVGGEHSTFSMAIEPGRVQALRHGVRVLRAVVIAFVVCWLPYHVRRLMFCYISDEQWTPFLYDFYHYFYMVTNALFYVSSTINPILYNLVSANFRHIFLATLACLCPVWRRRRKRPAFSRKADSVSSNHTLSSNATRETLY
sPLA2-III inh: Inhibits HGIII-sPLA2 liposome hydrolysis, primary screen | QFRET BODIPY PC-A2 liposome hydrolysis, fluorescence | inhibition, % at 12.2 µM | 370,000 tested, 0.56% active;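 active = inhibition above mean plus 3 SD of compounds lying within the high and low control bounds, cut at about 19% in these data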;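 note: 0% = median of test compound wells and 100% = no enzyme DMSO wells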
Exocytosis inh: lytic granule exocytosis inhibition; TALL-104 LAMP-1 surface exposure, flow cytometry; cells stimulated with thapsigargin and PMA; inhibition, % at 10 µM; 360,000 tested, 0.66% active; AID 651702;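 active = inhibition above about 55%, limit read from the data; inconclusive = no clear call, values can overlap the other calls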
Bfl-1 A1 inh: inhibitors of the anti-apoptotic protein A1, read as caspase activation. MEF A1-2A-BIM cells, Caspase-Glo 3/7 luminescence, 3 h; percent of clofoctol response, vehicle zero. caspase activation, % (concentration not given with the values). 330,000 tested, 0.066% active. AID 2462;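 active = over half of replicate activation scores above 10%, or exactly half above 10 with the replicate mean above 10; inconclusive = replicate mean below 10 yet half the replicates above 10; inactive = over half of replicates below 10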
MC4R barr agon: human MC4R agonism via beta-arrestin; activation, % at 8.9 µM; 360,000 tested, 0.98% active; P32245; U2OS MC4R beta-arrestin complementation, luminescence; percent of melanotan II response, DMSO zero; AID 540308;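 active = activation above a per-plate cutoff, the mean activation of sample wells on that plate plus 3 SD, cut at about 8% in these data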
U2OS cAMP counter: nonselective cAMP signaling inhibitor, MC4R antagonist counter-screen; shares compounds with MC4R antagonist; parental U2OS, forskolin cAMP, LANCE TR-FRET; inhibition, % at 6.5 µM; 1,600 tested, 26% active;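 active = mean inhibition over triplicates above the low-control well mean plus 3 SD, set per campaign, cut at about 13% in these data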;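 note: signal is single emission at 671 nm which falls as cellular cAMP rises; 0% = forskolin-stimulated wells and 100% = buffer without forskolin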
MC4R cAMP antag: human MC4R cAMP antagonism confirmation; shares compounds with MC4R antagonist; MC4R-expressing cells, MTII-stimulated cAMP, TR-FRET; inhibition, % at 6.5 µM; 1,600 tested, 27% active; in the data active = inhibition above about 29%;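 note: 0% = agonist stimulated wells alone and 100% = agonist stimulated wells plus saturating reference antagonist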
Numbers without * were called inactive; ? = inconclusive; · = no result shown.

SMILES	MC4R antagonist	NTR1 agonist	sPLA2-III inh	Exocytosis inh	Bfl-1 A1 inh	MC4R barr agon	U2OS cAMP counter	MC4R cAMP antag
CCOc1ccc(-c2cc(C(=O)NCc3ccc(F)cc3)[nH]n2)c(C)c1	1	·	-8	-8	·	0	·	·
COc1ccc(OC)c(NC(=O)c2cc(S(=O)(=O)NCc3ccco3)ccc2F)c1	0	3	-27	4	0	3	·	·
O=C(Nc1ccc2ccccc2c1)c1ccccc1Cl	8	·	2	-4	·	-3	·	·
O=C1C(=O)N(c2ccccn2)C(c2cccc(F)c2)/C1=C(/O)c1ccccc1 (stereo not given)	29*	0	·	-7	1	1	-2	-23
COc1ccc([N+](=O)[O-])cc1NC(=O)N(C)Cc1ccco1	21	1	4	6	0	0	·	·
C[C@H]1[C@@H](OC(=O)NC2CCC2)CC[C@@]23CCCN2C(=O)CCC[C@@H]13	·	·	2	·	·	·	·	·
CC(c1ccco1)N(C(=O)c1ccccc1NS(=O)(=O)c1ccc(Cl)c([N+](=O)[O-])c1)c1ccccn1 (stereo not given)	39*	16	-38	41	0	-1	6	16
Brc1ccsc1-c1csc(-c2ccncc2)n1	34*	3	7	24	-3	1	4	-10
O=C(Nc1ccccc1)Nc1ccccc1NS(=O)(=O)c1cccs1	30*	0	-8	-1	1	1	1	8
O=C1CCCN1c1ccc(S(=O)(=O)Nc2cccnc2)cc1	29*	0	4	-2	0	-2	-1	-5
COc1ccc(-c2nnc3sc(COc4ccccc4)nn23)cc1	3	1	-7	-2	1	1	·	·
O=C(CNC(=O)c1ccc(Cl)cc1Cl)OCC(=O)N1CCCC1=O	35*	1	0	11	2	-2	19*	30*
CCOc1ccccc1NC(=O)c1cc(C(=O)c2cc(OC)ccc2O)coc1=N	33*	-1	-12	-1	1	-3	4	5
CC1(C)CC(=O)C(C(C2=C(O)CC(C)(C)CC2=O)c2cccs2)C(=O)C1 (stereo not given)	30*	10	·	-2	0	1	12	21
COc1ccc(/C=N/Nc2nc(Nc3ccccc3)nc(N3CCCC3)n2)cc1[N+](=O)[O-]	32*	2	0	8	2	3	2	1
CCC(C)N(C(C)CC)S(=O)(=O)c1ccc2[nH]c(=O)oc2c1 (stereo not given)	·	·	-9	·	·	·	·	·
Cc1ccc(C(=O)COC(=O)COc2ccccc2[N+](=O)[O-])s1	5	1	4	-3	0	0	·	·
COc1cnc(-c2ccccn2)nc1Oc1ccccc1	6	-1	11	-4	0	-2	·	·
O=C(COCc1ccccc1)NC1CCCCN(Cc2cccc(Cl)c2)C1=O (stereo not given)	·	·	-2	·	·	·	·	·
COc1ccc(CNc2ccc(Cl)cc2)cc1Cn1ccnc1	-9	0	-26	45	0	0	·	·
CC(=O)c1cccc(CN2CCN(C3CCCC3)C(CCO)C2)c1 (stereo not given)	29*	0	0	7	0	0	0	4
COc1cccc2[nH]c3c(Cl)ncnc3c12	29*	0	-2	-1	1	-1	8	27
CS(=O)(=O)Nc1cccc(-c2cc(NC=O)c3ncc(-c4ccc(F)cc4)n3c2)c1	-22	·	-21	-5	·	-2	·	·
Cc1nc(NC(=O)c2ccccc2)sc1-c1csc(Nc2ccc(Cl)cc2)n1	·	-2	·	·	-11	·	·	·
